Source: paper PMC5974556 (ChemistryOpen, 2018)
Converted amounts (≈) assume the structure as drawn. Structures can show the parent of a compound that is named as a salt. Marks after values point to notes of the source that are not given here.

What was measured:
[1] = Water solubility, shake flask method in 0.1 M phosphate buffer pH 6.8; format: physicochemical; conditions: 37 °C, pH 6.8, aqueous buffer, thermodynamic from solid
Method in brief: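 Excess solid added to 1 mL sodium phosphate buffer, pH 6.8. Two conditions: 90 min sonication at 37 °C, or 30 min sonication at 37 °C, 23 h shaking at 300 rpm, then 30 min sonication. Centrifuged 14000 rpm for 5 min, filtered (0.2 µm) at 37 °C and diluted in DMSO. Quantified by LC at maximum absorbance against standard curves; independent triplicates.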

[2] = Ferric reducing antioxidant power; conditions: chemical antioxidant capacity, n=3
Method in brief: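 FRAP reagent made from acetate buffer, TPTZ in ethanol and FeCl3·6H2O in dilute HCl, mixed 10:1:1, with TPTZ and iron solutions fresh daily. Sample mixed with reagent 1:9, absorbance read at 593 nm after 4 min. Values expressed as Trolox equivalents by linear regression on a Trolox standard curve; α-tocopherol positive control.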

Caco‐2 cells [3] = assay: Mitochondria activity; format: cell-based; conditions: Homo sapiens, Caco-2, 72 h, read-out: Caco‐2 IC50 MTT
Method in brief: (§1)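 Cells kept in DMEM+glutamax with 1% NEAA, 1% P/S and 10% FBS at 37 °C, 10% CO2. Seeded 2×10^4 per well for 24 h, then exposed 72 h to test compound at various concentrations in serum-free medium, in triplicate. MTT (5 mg/mL in PBS) added for 2 h, formazan dissolved in DMSO, read at 570 nm. IC50 from % survival; doxorubicin control; MTT and SRB data pooled, mean ± SD, n≥6.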

Caco‐2 cells [4] = assay: Protein content; format: cell-based; conditions: Homo sapiens, Caco-2, 72 h, read-out: Caco‐2 IC50 SRB
Method in brief: (§2)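 Seeded 2×10^4 cells per well for 24 h, then treated with or without test compound for three days, in triplicate. Fixed with 50% TCA for 1 h at 4 °C, washed and dried. Stained 30 min at 4 °C with 0.4% sulforhodamine B in 1% acetic acid, rinsed with 1% acetic acid. Dye redissolved in Tris buffer, absorbance read at 490 nm. Doxorubicin control; MTT and SRB data pooled, mean ± SD, n≥6.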

EA.hy926 cells [5] = assay: Mitochondria activity; format: cell-based; conditions: Homo sapiens, EA.hy 926, 72 h, read-out: EA.hy926 IC50 MTT
Method in brief: as §1

EA.hy926 cells [6] = assay: Protein content; format: cell-based; conditions: Homo sapiens, EA.hy 926, 72 h, read-out: EA.hy926 IC50 SRB
Method in brief: as §2

HT‐29 cells [7] = assay: Mitochondria activity; format: cell-based; conditions: Homo sapiens, HT-29, 72 h, read-out: HT‐29 IC50 MTT
Method in brief: as §1

HT‐29 cells [8] = assay: Protein content; format: cell-based; conditions: Homo sapiens, HT-29, 72 h, read-out: HT‐29 IC50 SRB
Method in brief: as §2

HepG2 cells [9] = assay: Mitochondria activity; format: cell-based; conditions: Homo sapiens, HepG2, 72 h, read-out: HepG2 IC50 MTT
Method in brief: as §1

HepG2 cells [10] = assay: Protein content; format: cell-based; conditions: Homo sapiens, HepG2, 72 h, read-out: HepG2 IC50 SRB
Method in brief: as §2

Caco‐2 cells [11] = assay: Intracellular ROS; format: cell-based, human; conditions: protein content normalization, mean±SD, n≥3
Method in brief: (§3)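 Cells grown in DMEM+glutamax with 1% NEAA, 1% P/S and 10% FBS at 37 °C, 10% CO2. Seeded at 2×10^4 cells/well for 24 h, then confluent cells were exposed to test compound at 1 or 10 µM in serum-free medium, with NAC as control. Cells were washed, loaded with DCFH-DA for 30 min, then kept 1 h in phenol red-free DMEM. Fluorescence read at ex 485/em 535 nm, normalised to same-well SRB protein (490 nm) and given as % of untreated cells. Mean ± SD, n≥3; two-tailed t-test with unequal variances.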

EA.hy926 cells [12] = assay: Intracellular ROS; format: cell-based; conditions: Homo sapiens; for activity at 1 µM: EA.hy 926, read-out: Intracellular ROS, percentage compared to the untreated control cells (ROS/SRB), EA.hy926, 1 μM; for activity at 10 µM: EA.hy 926, read-out: Intracellular ROS, percentage compared to the untreated control cells (ROS/SRB), EA.hy926, 10 μM
Method in brief: as §3

HT‐29 cells [13] = assay: Intracellular ROS; format: cell-based; conditions: Homo sapiens; for activity at 1 µM: HT-29, read-out: Intracellular ROS, percentage compared to the untreated control cells (ROS/SRB), HT‐29, 1 μM; for activity at 10 µM: HT-29, read-out: Intracellular ROS, percentage compared to the untreated control cells (ROS/SRB), HT‐29, 10 μM
Method in brief: as §3

HepG2 cells [14] = assay: Intracellular ROS; format: cell-based; conditions: Homo sapiens; for activity at 1 µM: HepG2, read-out: Intracellular ROS, percentage compared to the untreated control cells (ROS/SRB), HepG2, 1 μM; for activity at 10 µM: HepG2, read-out: Intracellular ROS, percentage compared to the untreated control cells (ROS/SRB), HepG2, 10 μM
Method in brief: as §3

Compound	solubility at 90 min [1] [µM]	solubility at 24 h [1] [µM]	IC50 (Caco‐2 cells [3]) [µM]	IC50 (Caco‐2 cells [4]) [µM]	IC50 (HepG2 cells [9]) [µM]	IC50 (HepG2 cells [10]) [µM]	Intracellular ROS, percentage compared to the untreated control cells (ROS/SRB), Caco‐2, 1 μM (Caco‐2 cells [11])	Intracellular ROS, percentage compared to the untreated control cells (ROS/SRB), Caco‐2, 10 μM (Caco‐2 cells [11])	FRAP [2] [Trolox equiv per μM]	IC50 (EA.hy926 cells [5]) [µM]	IC50 (EA.hy926 cells [6]) [µM]	IC50 (HT‐29 cells [7]) [µM]	IC50 (HT‐29 cells [8]) [µM]	activity at 1 µM (EA.hy926 cells [12]) [%]	activity at 10 µM (EA.hy926 cells [12]) [%]	activity at 1 µM (HT‐29 cells [13]) [%]	activity at 10 µM (HT‐29 cells [13]) [%]	activity at 1 µM (HepG2 cells [14]) [%]	activity at 10 µM (HepG2 cells [14]) [%]
COCCCN1C(/C=C/c2cccnc2)=CC(=O)CC1c1cccnc1 (centres unmarked) [6 d, (E)‐1‐(3‐Methoxypropyl)‐2‐(pyridin‐3‐yl)‐6‐[2‐(pyridin‐3‐yl)vinyl]‐2,3‐dihydropyridin‐4(1H)‐one]	1280 ± 61.2 (≈ 448 µg/mL)	2980 ± 166 (≈ 1040 µg/mL)	> 75	> 75	> 75	> 75	90.8±6.3%	89.9±3.4%	0.00	> 75	> 75	> 75	> 75	95.2 ± 5	98.3 ± 5.3	83.4 ± 5.6	88.4 ± 4.1	85.6 ± 8.9	95.7 ± 10
COc1cccc2c1C(=O)c1c(O)c3c(c(O)c1C2=O)C[C@@](O)(C(=O)CO)C[C@@H]3O[C@H]1C[C@H](N)[C@H](O)[C@H](C)O1 [Dox, doxorubicin hydrochloride, reference compound]			11.1 ± 1	12.1 ± 0.8	5.5 ± 1.4	2.5 ± 1.2				1.4 ± 0.5	1.4 ± 0.3	4 ± 0.9	3.5 ± 0.4						
CC(=O)N[C@@H](CS)C(=O)O [N‐acetyl‐L‐cysteine, reference compound]			> 75	> 75			55.7±5.8^[c] %	47.8±2.6^[c] %						79.6 ± 11.1	79.6 ± 7.4	90.1 ± 12	87.7 ± 3.7	73.1 ± 2.7	70.5 ± 3.1
Cc1c(C)c2c(c(C)c1O)CC[C@@](C)(CCC[C@H](C)CCC[C@H](C)CCCC(C)C)O2 [α‐tocopherol, reference compound]									0.76										

Now from value to molecule, other results behind:

solubility at 90 min [1] [µM]	solubility at 24 h [1] [µM]	IC50 (Caco‐2 cells [3]) [µM]	IC50 (Caco‐2 cells [4]) [µM]	IC50 (HepG2 cells [9]) [µM]	IC50 (HepG2 cells [10]) [µM]	Intracellular ROS, percentage compared to the untreated control cells (ROS/SRB), Caco‐2, 1 μM (Caco‐2 cells [11])	Intracellular ROS, percentage compared to the untreated control cells (ROS/SRB), Caco‐2, 10 μM (Caco‐2 cells [11])	Compound	FRAP [2] [Trolox equiv per μM]	IC50 (EA.hy926 cells [5]) [µM]	IC50 (EA.hy926 cells [6]) [µM]	IC50 (HT‐29 cells [7]) [µM]	IC50 (HT‐29 cells [8]) [µM]	activity at 1 µM (EA.hy926 cells [12]) [%]	activity at 10 µM (EA.hy926 cells [12]) [%]	activity at 1 µM (HT‐29 cells [13]) [%]	activity at 10 µM (HT‐29 cells [13]) [%]	activity at 1 µM (HepG2 cells [14]) [%]	activity at 10 µM (HepG2 cells [14]) [%]
168 ± 6 (≈ 56.2 µg/mL)	303 ± 16 (≈ 101 µg/mL)	45.3 ± 10.5	31.6 ± 9	26.2 ± 0.3	20.8 ± 1.5	109.8±7.4%	114.7±3.1^[b] %	CC(C)CNC(=C\C(=O)/C=C/c1cccnc1)/C=C/c1cccnc1 [5 a, (1E,4Z,6E)‐5‐Isobutylamino‐1,7‐di(pyridin‐3‐yl)hepta‐1,4,6‐trien‐3‐one]	0.03	33 ± 9.5	35.9 ± 7.2	37.6 ± 1.8	30.9 ± 10.9	88.7 ± 9.3	93.4 ± 14.6	103 ± 11.1	84.1 ± 2.5	90.7 ± 13.7	94 ± 4.6
11.3 ± 0.6 (≈ 4.06 µg/mL)	12.2 ± 0.6 (≈ 4.39 µg/mL)	65.6 ± 2.1	60.8 ± 6	> 75	> 75	101.3±0.9%	117.7±5.6^[b] %	O=C(/C=C(/C=C/c1cccnc1)NC1CCCCC1)/C=C/c1cccnc1 [5 b, (1E,4Z,6E)‐5‐Cyclohexylamino‐1,7‐di(pyridin‐3‐yl)hepta‐1,4,6‐trien‐3‐one]	0.00	40.2 ± 1.4	53 ± 1.9	36.4 ± 7.9	19.4 ± 0.9	89.1 ± 4.2	114 ± 9.5	93.7 ± 13.2	90.6 ± 2.8	92.3 ± 7.8	98.8 ± 4.6
895 ± 18 (≈ 300 µg/mL)	2280 ± 174 (≈ 766 µg/mL)	53.8 ± 0.6	49.1 ± 0.6	56.7 ± 3.7	66.4 ± 1.3	102.4±8.8%	243.2±17.5^[b] %	COCCNC(=C\C(=O)/C=C/c1cccnc1)/C=C/c1cccnc1 [5 c, (1E,4Z,6E)‐5‐(2‐Methoxyethylamino)‐1,7‐di(pyridin‐3‐yl)hepta‐1,4,6‐trien‐3‐one]	0.00	60 ± 10.5	63 ± 8.3	55.3 ± 12.5	46 ± 15.8	83.7 ± 6.7	89.5 ± 2.7	100 ± 5.8	88.1 ± 3.6	94.8 ± 4	88.4 ± 5.3
897.4 ± 1.1 (≈ 314 µg/mL)	2310 ± 90 (≈ 808 µg/mL)	28.5 ± 3.5	36 ± 0.1	> 75	> 75	101.5±9.2%	110.6±5.3^[b] %	COCCCNC(=C\C(=O)/C=C/c1cccnc1)/C=C/c1cccnc1 [5 d, (1E,4Z,6E)‐5‐(3‐Methoxypropylamino)‐1,7‐di(pyridin‐3‐yl)hepta‐1,4,6‐trien‐3‐one]	0.01	70.6 ± 2.5	72.7 ± 3.7	59.6 ± 7.7	51.5 ± 6.1	102 ± 5.8	98.3 ± 2	102 ± 19.4	95.1 ± 14	92.3 ± 4.6	89.4 ± 3.1
4350 ± 260 (≈ 1400 µg/mL)	4850 ± 140 (≈ 1560 µg/mL)	> 75	> 75	> 75	> 75	111.4±8.9%	118.6±2.8^[c] %	O=C(/C=C(/C=C/c1cccnc1)NCCO)/C=C/c1cccnc1 [5 e, (1E,4Z,6E)‐5‐(2‐Hydroxyethylamino)‐1,7‐di(pyridin‐3‐yl)hepta‐1,4,6‐trien‐3‐one]	0.04	> 75	> 75	> 75	> 75	102 ± 1.6	115 ± 7.6	93.9 ± 5.5	110 ± 3.7	88.6 ± 15.2	92.1 ± 5.1
1470 ± 24 (≈ 494 µg/mL)	4270 ± 332 (≈ 1430 µg/mL)	> 75	> 75	> 75	> 75	102.5±2.3%	115.4±8.5%	O=C(/C=C(/C=C/c1cccnc1)NCCCO)/C=C/c1cccnc1 [5 f, (1E,4Z,6E)‐5‐(3‐Hydroxypropylamino)‐1,7‐di(pyridin‐3‐yl)hepta‐1,4,6‐trien‐3‐one]	0.04	> 75	> 75	> 75	> 75	88.7 ± 1.6	102 ± 1.6	95.4 ± 1.7	96 ± 12.7	84.8 ± 2.5	74.4 ± 3.2
